In assay [1] the target is Beta-2 adrenergic receptor (Rattus norvegicus, UniProt P10608). The assay can be described thus: Binding affinity against the beta-2 adrenergic receptor using [3H]- DHA. An outline of the steps:
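β2 sites in rat cerebellum membranes (male Long-Evans, 150–250 g) with [3H]dihydroalprenolol at 0.5 nM final. (-)-Alprenolol at 1 μM final defined the reference. IC50 from four or five concentrations by nonlinear curve fit.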

Assay [2] deals with Muscarinic acetylcholine receptor. The assay can be described thus: Binding affinity against the Muscarinic acetylcholine receptor using [3H]- QNB. Type of assay: protein assay, Rattus norvegicus. An outline of the steps: (§1)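 Muscarinic sites in rat brain stem membranes (male Long-Evans, 150–250 g), labelled with [3H]quinuclidinyl benzilate at 0.03 nM final. Oxotremorine at 100 μM final served as the reference displacer. IC50 from four or five concentrations by nonlinear curve fitting.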

Assay [3] concerns the target Beta-1 adrenergic receptor (Rattus norvegicus, UniProt P18090). The assay can be described thus: Binding affinity against the beta-1 adrenergic receptor using [3H]- DHA. An outline of the steps: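 β1 sites in rat cerebral cortex membranes (male Long-Evans, 150–250 g) with [3H]dihydroalprenolol at 0.5 nM final. (-)-Alprenolol at 1 μM final defined the reference. IC50 from four or five concentrations by nonlinear curve fit.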

The target in assay [4] is Dopamine receptor. The assay is described as follows: Binding affinity against dopamine receptor using [3H]- haloperidol in rat brain. Type of assay: tissue-based. In a few lines:
(§2)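 Nonspecific binding defined with (+)-butaclamol at 0.1 μM final. IC50 fitted by nonlinear curve fit from four or five concentrations in triplicate.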

The target of assay [5] is T1, Adrenergic receptor alpha-1 (Rattus norvegicus, UniProt P15823+P23944+P43140).
T1 sequence (P15823 whole entry): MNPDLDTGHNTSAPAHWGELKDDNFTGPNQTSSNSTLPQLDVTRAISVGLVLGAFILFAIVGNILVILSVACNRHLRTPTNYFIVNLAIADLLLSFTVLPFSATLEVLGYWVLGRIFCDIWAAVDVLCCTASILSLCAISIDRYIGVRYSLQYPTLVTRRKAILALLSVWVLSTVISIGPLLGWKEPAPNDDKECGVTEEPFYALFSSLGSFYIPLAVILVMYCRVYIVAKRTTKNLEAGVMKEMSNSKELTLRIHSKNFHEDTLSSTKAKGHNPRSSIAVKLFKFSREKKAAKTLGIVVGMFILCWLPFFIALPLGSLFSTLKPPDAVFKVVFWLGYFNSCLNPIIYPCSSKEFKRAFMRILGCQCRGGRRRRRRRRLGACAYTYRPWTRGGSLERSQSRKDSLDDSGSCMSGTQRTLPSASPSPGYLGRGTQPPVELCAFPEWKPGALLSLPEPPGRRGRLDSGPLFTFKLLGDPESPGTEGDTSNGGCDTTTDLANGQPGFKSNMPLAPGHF
T1 sequence (P23944 whole entry): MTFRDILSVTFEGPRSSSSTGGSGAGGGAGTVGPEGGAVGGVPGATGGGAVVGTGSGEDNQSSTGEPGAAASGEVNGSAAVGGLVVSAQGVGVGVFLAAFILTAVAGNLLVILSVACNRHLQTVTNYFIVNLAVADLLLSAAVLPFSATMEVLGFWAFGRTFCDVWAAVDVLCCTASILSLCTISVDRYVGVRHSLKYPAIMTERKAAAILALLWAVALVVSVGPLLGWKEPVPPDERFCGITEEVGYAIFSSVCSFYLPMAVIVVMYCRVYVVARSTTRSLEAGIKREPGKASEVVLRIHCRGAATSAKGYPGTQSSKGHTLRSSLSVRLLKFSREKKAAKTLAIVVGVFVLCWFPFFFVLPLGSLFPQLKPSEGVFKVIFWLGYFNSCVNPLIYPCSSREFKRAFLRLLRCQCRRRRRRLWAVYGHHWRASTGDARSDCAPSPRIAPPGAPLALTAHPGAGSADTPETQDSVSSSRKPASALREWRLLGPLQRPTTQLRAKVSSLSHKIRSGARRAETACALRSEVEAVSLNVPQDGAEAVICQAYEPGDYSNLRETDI
T1 sequence (P43140 whole entry): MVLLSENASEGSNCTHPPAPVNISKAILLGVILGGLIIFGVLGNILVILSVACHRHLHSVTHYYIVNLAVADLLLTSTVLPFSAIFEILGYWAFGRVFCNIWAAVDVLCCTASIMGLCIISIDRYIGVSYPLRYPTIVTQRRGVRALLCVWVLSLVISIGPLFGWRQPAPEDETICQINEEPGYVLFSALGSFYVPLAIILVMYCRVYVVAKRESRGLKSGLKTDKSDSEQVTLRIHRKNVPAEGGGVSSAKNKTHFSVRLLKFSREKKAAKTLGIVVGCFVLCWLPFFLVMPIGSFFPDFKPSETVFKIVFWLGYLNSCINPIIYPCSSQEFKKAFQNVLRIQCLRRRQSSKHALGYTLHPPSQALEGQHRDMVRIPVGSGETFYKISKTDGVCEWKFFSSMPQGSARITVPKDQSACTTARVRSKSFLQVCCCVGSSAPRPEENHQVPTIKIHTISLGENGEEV
The assay is described as follows: Binding affinity against lpha-1 adrenergic receptor using [3H]- WB-4101. Type of assay: protein assay. An outline of the steps:
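α1-Adrenergic binding in rat frontal cerebral cortex membranes (male Long-Evans, 150–250 g) with [3H]WB4101 at 0.5 nM final. (-)-Norepinephrine at 100 μM final was the reference standard. IC50 from four or five concentrations by nonlinear curve fitting.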

Assay [6] deals with Muscarinic acetylcholine receptor. The assay is described as follows: Binding affinity against Muscarinic acetylcholine receptor in rat brain using [3H]- QNB. Type of assay: tissue-based. In a few lines:
as §1

The test system of assay [7] is Rattus norvegicus. The assay is described as follows: Antagonized affect on the accumulation of the brain dopamine induced by butyrolactone (GBL) at 25 mg/kg after intraperitoneal administration. More on the design: scale not given: the % may be the effect or the level left. In kind it is functional. In a few lines: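 Rats received test compound ip 30 min before γ-butyrolactone (750 mg/kg ip) and were killed 1 h after GBL. Dopamine in brain minus brain stem and cerebellum (four to six rats) was measured spectrofluorometrically and expressed as % of the GBL-treated group.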

Assay [8] deals with Dopamine receptor (Rattus norvegicus) (UniProt P25115+P19020+P30729+P18901+P61169). The assay can be described thus: Compound was tested for its effect on Dopamine turnover in rat at dose of 10+/-250 mg/kg. In kind it is functional, organism-based. As to conditions: in the assay text read “64+/-250 mg/kg” for “10+/-250 mg/kg”. An outline of the steps: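 Male Long-Evans rats were given vehicle or agent ip 30 min before α-methyl-p-tyrosine (250 mg/kg) and killed 4 h after it. Brain NE and DA were isolated on Sephadex G-10 and measured spectrofluorometrically. Values are percent of vehicle-treated, with at least five determinations per value.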

The target of assay [9] is Dopamine receptor. The assay can be described thus: Binding affinity against dopamine receptor in rat striatal membrane using [3H]haloperidol. In kind it is cell membranes, Striatum. In a few lines: as §2
In another assay the test system is Canis familiaris. The assay can be described thus: Emesis test in dogs was determined when dose administered per orally. As to conditions: Canis lupus familiaris, po; read-out: MED. In kind it is functional. In a few lines: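 Fasted dogs (7–12 kg), normally three per dose, were dosed orally and observed hourly for up to 6 h for emesis and other autonomic or behavioural signs. The minimal effective dose was the lowest dose producing emesis in any animal.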

A short description of assay [10]: Inhibition of sidman avoidance in rats after peroral administration.
In assay [11] the test system is Rattus norvegicus. The assay is described as follows: Inhibition of conditional avoid in rats after peroral administration. Type of assay: functional. As to conditions: po. In a few lines: (§3)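 Fasted male Wistar rats (150–250 g) were trained to jump to a platform at a buzzer to avoid grid shock (1.1 mA/s). After oral dosing they were tested every 20 min for 6 h over 19 trials, 10 rats per dose, each rat used once. Peak effect was the mean of the four consecutive trials with the largest effect, computed from response latency. ED50 read graphically from at least three doses.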

The species entered for assay [12] is Rattus norvegicus. The assay can be described thus: Effective dose required for inhibition of conditional avoidance in rats. In kind it is functional. An outline of the steps:
as §3

This is an account of results in ChEMBL document CHEMBL1123363, “(5-Amino-1,3-dimethyl-1H-pyrazol-4-yl)(2-fluorophenyl)methanones . A series of novel potential antipsychotic agents” (J Med Chem, 1986).

Molecules are shown by their SMILES.

Sequence of Beta-1 adrenergic receptor (P18090 whole entry): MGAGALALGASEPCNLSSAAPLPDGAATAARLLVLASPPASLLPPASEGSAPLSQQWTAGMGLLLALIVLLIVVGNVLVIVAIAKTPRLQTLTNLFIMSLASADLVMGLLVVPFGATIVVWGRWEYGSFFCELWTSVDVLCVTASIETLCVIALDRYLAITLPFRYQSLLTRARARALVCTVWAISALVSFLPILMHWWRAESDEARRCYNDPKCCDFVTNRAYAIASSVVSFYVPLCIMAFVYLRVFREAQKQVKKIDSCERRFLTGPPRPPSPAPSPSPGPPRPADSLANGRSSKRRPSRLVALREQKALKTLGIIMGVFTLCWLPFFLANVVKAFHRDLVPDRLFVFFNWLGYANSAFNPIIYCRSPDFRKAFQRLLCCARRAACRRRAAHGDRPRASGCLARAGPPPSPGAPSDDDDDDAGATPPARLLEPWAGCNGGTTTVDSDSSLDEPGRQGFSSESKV
Sequence of Beta-2 adrenergic receptor (P10608 whole entry): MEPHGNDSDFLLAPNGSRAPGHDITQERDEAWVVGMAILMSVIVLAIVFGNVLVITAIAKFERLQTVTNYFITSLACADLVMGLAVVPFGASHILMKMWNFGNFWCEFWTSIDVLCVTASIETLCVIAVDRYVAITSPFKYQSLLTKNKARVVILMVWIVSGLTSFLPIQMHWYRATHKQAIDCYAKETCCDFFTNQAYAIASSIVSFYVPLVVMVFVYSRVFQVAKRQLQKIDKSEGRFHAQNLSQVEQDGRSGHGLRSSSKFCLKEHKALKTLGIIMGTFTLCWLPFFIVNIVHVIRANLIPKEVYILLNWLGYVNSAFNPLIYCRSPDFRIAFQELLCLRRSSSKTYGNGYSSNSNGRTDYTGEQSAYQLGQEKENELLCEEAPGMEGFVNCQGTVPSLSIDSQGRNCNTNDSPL

As for `CCN(CC)CC(=O)Nc1c(C(=O)c2ccccc2F)c(C)nn1C`, the IC50 (in assay [1]; in assay [2]; in assay [3]; on Dopamine receptor [4]; in [5]) was over 10 µM each time.
As for `Cc1nn(C)c(NC(=O)CNCCCN2CCCCC2C)c1C(=O)c1ccccc1F` (stereo not drawn), the IC50 (in assay [6]; at Dopamine receptor [9]) was over 10 µM throughout. For the same compound, the values for the Control (in the assay with Rattus norvegicus [7]; in assay [8]) were 91.2% and 45.6%, respectively. Also, the minimal effective dose in the assay on Canis familiaris worked out at 56 mg/kg. The ED50 turned out to be 21.3 mg/kg in assay [10] and 43.5 mg/kg in the assay on Rattus norvegicus [11].
`Cc1nn(C)c(N)c1C(=O)c1ccccc1F` showed an ED50 in the assay filed under Rattus norvegicus [12] of 18 mg/kg.

Broadly, the IC50 is the concentration needed to halve the response being measured. What is called ED50 is the dose at which the effect has come halfway, by size or by number of responders.
